MrgX1 antag: antagonists of human MrgX1 receptor, primary screen, HEK293 cells, Fluo-4 calcium flux; Mas-related G-protein coupled receptor member X1 (Homo sapiens), Q96LB2; BAM8-22 antagonism; hits give low values; B-score at 10 µM; 310,000 compounds, 1.3% hits; AID 588676, 2011;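 active = calcium-response B-score plate-corrected more than 3 library SD below zero, starting fluorescence within 5 deviations, no agonist response on first addition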;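 note: peak minus trough fluorescence over baseline after final BAM8-22 challenge near maximal dose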
Target sequence (Q96LB2 whole entry, looked up): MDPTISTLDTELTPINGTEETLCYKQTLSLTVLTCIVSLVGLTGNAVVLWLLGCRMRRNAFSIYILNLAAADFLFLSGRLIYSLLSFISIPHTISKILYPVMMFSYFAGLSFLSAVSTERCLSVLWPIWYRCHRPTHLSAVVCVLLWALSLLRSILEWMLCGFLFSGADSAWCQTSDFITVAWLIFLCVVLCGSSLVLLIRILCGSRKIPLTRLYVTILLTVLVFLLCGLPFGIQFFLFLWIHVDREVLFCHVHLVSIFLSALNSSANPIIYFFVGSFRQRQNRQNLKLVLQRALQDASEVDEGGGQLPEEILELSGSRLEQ
MrgX1 PAM: positive allosteric modulators of MrgX1, primary screen, HEK293 cells, Fluo-4 calcium flux | Mas-related G-protein coupled receptor member X1 (Homo sapiens), Q96LB2 | FDSS; hits give high values | B-score at 10 µM | 310,000 compounds, 0.63% hits | AID 588675, 2011;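 active = plate-corrected calcium response at least 3 library SD above typical, normal starting fluorescence, not activating the receptor alone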;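 note: compound read alongside a low EC10 to EC30 dose of BAM8-22 agonist; peak minus trough fluorescence over baseline measured at the second addition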
MrgX1 ag: agonists of human MrgX1 receptor, primary screen, HEK293 cells, Fluo-4 calcium flux. Fluo-4 calcium fluorescence, agonist mode; hits give high values. B-score at 10 µM. 310,000 compounds, 0.44% hits. AID 588627, 2011;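 active = calcium response B-score plate-corrected fluorescence ratio at least 3 library SD, with starting fluorescence B-score inside 5 SD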
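Material: MrgX1-expressing HEK293 cells / Dosing: compound as first of three additions / Incubation: overnight seeding, then 1 h dark dye loading / Signal: Fluo-4 NW calcium fluorescence / Evaluation: B-scored fluorescence response ratio / Benchmarks: positive and negative control wells on each plate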
RGS4 inh: RGS4 inhibitors, primary screen, cell-based, HEK293 M3R inducible RGS4, calcium flux; AID 463165, 2010; Regulator of G-protein signaling 4 (Homo sapiens), P49798; B-score at 10 µM; Fluo-4 calcium flux; hits give high values; triggered by carbachol at its EC20; 310,000 compounds, 0.45% hits;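 active = B-score, a plate-corrected calcium signal, over three deviations above library mean, with baseline fluorescence within five deviations of library mean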;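 note: RGS4 expression induced by doxycycline in cells with stable M3 receptor; B-score is computed from the integrated fluorescence ratio over baseline after carbachol; higher B-score means a larger calcium signal and so more RGS4 inhibition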
RGS4 pot: RGS4 potentiators or activators, primary screen, cell-based, HEK293 M3R inducible RGS4, calcium flux; carbachol calcium flux Fluo4; hits give low values; B-score at 10 µM; 310,000 compounds, 0.92% hits; AID 463111, 2010;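 active = B-score of the integrated calcium signal more than 4 SD below the library mean, with starting fluorescence not abnormally high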;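 note: negative B-score means reduced calcium response which marks RGS4 activation or potentiation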
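Test system: HEK293 cells with stable M3R and inducible RGS4; also added: carbachol at ECmax as muscarinic agonist stimulus; schedule: dye loading 30 min 37 °C, buffer rest 30 min RT; technique: kinetic calcium fluorescence imaging with Fluo4-AM dye, 2 µM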
MrgX1 antag conf: MrgX1 receptor antagonists, duplicate retest, confirmation, HEK293 cells, Fluo-4 calcium flux; shares compounds with MrgX1 antag; BAM8-22 calcium flux; hits give low values; remaining BAM8-22 calcium response % of control (hits give low values), % at 10 µM; 2,300 compounds, 19% hits;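 active = remaining agonist calcium response no higher than 100% minus 3 SD of agonist-only control wells, with starting fluorescence near control levels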;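 note: agonist BAM8-22 given at a near maximal EC90 to ECmax level; peak minus minimum fluorescence divided by baseline after agonist addition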
HEK293 Ca flux: nonspecific calcium signal in parental HEK293, confirmation, counter-screen for MrgX1 antagonist project, parental HEK293 cells, Fluo-4 calcium flux; shares compounds with MrgX1 antag; Fluo-4 calcium fluorescence, FDSS; fluorescence ratio F(max-min)/F0 at 10 µM; 4,000 compounds, 2% hits; AID 624111, 2012;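 active = duplicate-averaged calcium fluorescence ratio at least three times the standard deviation of buffer wells, a nonspecific response in parental cells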
HEK293 Ca counter: calcium response in parental HEK293 cells, primary screen, counter-screen for MrgX1 allosteric activator project, cell-based, Fluo-4 calcium flux, duplicate | shares compounds with MrgX1 antag | 4,000 compounds, 0.4% hits | Fluo-4 fluorescence ratio; hits give high values | fluorescence ratio F(max-min)/F0 at 10 µM;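 active = calcium fluorescence ratio, averaged over duplicates, at least 3 SD of the buffer-well ratio, meaning a nonspecific response in receptor-free cells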;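 note: untransfected parental HEK293 lacking MrgX1 used as counterscreen for MrgX1 allosteric activators; fluorescence change taken during the second addition on a kinetic imager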
HEK293 Ca cntr2: calcium response in parental HEK293 cells, primary screen, counter-screen for MrgX1 agonist project, cell-based, Fluo-4 calcium flux, duplicate, agonist mode. shares compounds with MrgX1 antag. Fluo-4 calcium fluorescence (FDSS); hits give high values. fluorescence ratio F(max-min)/F0 at 10 µM. 4,000 compounds, 8.7% hits. AID 624115, 2012;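 active = calcium fluorescence ratio at least three times the spread of buffer wells, meaning a non-specific response in parental cells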
Each line names hits and unclear results; the compound was inactive in the other large screens (follow-up assays come after a bar, where shown). Compounds with a hit are over-represented: about 3.5% of the library has one in this group of screens.

O=C(O)CNC(=O)C(CS)Cc1ccccc1 (stereo not given)	MrgX1 antag -8.61 (no result: RGS4 inh, RGS4 pot) | MrgX1 antag conf inactive | HEK293 Ca flux inactive | HEK293 Ca counter inactive | HEK293 Ca cntr2 inactive
COc1ccc(CCNC(=O)Cn2nnc3ccccc3c2=O)cc1	none
CCOc1ccc(NC(=O)c2c(N)n(C)c(=O)[nH]c2=O)cc1	none
CCCOCC1CC(CCc2nc(=S)[nH][nH]2)C(=O)O1 (stereo not given)	MrgX1 antag -5.3 | MrgX1 antag conf inactive | HEK293 Ca flux inactive | HEK293 Ca counter inactive | HEK293 Ca cntr2 inactive
c1ccc(CCOn2ccnc2)cc1	none
COc1ccc(C2NC(C(=O)O)Cc3c2[nH]c2ccccc32)cc1OC (stereo not given)	MrgX1 antag -6.7 | MrgX1 antag conf inactive | HEK293 Ca flux inactive | HEK293 Ca counter inactive | HEK293 Ca cntr2 inactive
COC(=O)C(C(=O)OC)C(C[N+](=O)[O-])c1ccc(OC)c(OC)c1 (stereo not given)	none
O=[N+]([O-])c1ccc(Nc2nc(NCCO)nc(N3CCCC3)n2)cc1	none
CC1CC(C)CN(c2cc(N(C)CCO)c([N+](=O)[O-])c3nonc23)C1 (stereo not given)	none
N#Cc1cc2c(=O)n3ccccc3nc2n(Cc2ccco2)c1=NC(=O)c1ccco1	MrgX1 antag -4.79 | MrgX1 antag conf 83.4% | HEK293 Ca flux inactive | HEK293 Ca counter inactive | HEK293 Ca cntr2 inactive
Cc1ccccc1C(=O)N/N=C1\SCC(=O)N1Cc1ccco1	none
